Where “and” joins values, the source holds several entries; their conditions need not be identical. Equal entries are not always repeated. Structures can show the parent of a compound that is named as a salt.
Legend:
[1] = tested on: cartilage oligomeric matrix protein (COMP); assay: CFA-induced RA in rats: serum COMP; assay type: in vivo, female Wister albino rats; settings: treated day 13-27, serum day 28
Method in brief: (§1)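 Arthritis induced as three 0.4 mL subcutaneous plantar CFA injections (days 1, 4, 7); treatments given days 13–27 as topical gel 1 g/day on 4 cm2 shaved dorsum or oral 10 mg/kg/day. Eight rats per group. Day 28, 24 h after last dose, retro-orbital blood under diethyl ether; serum separated at 3000 rpm for 30 min, stored −20°C, assayed by ELISA kit. One-way ANOVA with Tukey test.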

In vitro DH release = assay type: physicochemical; settings: dialysis bag, pH 5.5, 37 °C
Method in brief: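 Formulation or free drug solution (3 mg drug equivalent) held in a cellophane dialysis bag (MWCO 12,000) wrapped on a cylinder. Bag placed in 30 mL PBS, pH 5.5, at 37 ± 0.5 °C, stirred 50 rpm. 3 mL sampled at 1, 2, 3, 5, 6, 7 and 8 h and replaced. UV read at 292 nm. Run in triplicate, mean ± SD, cumulative % released.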

Ex vivo skin permeation = assay type: in vitro ADME, rat
Method in brief: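 Franz cell, 5.0 cm2 permeation area, 100 mL distilled-water receiver. Shaved rat skin mounted stratum corneum up. Donor: vesicle formulation equivalent to 3 mg drug, or drug solution as control. Run at 37 ± 2 °C, 100 rpm, 24 h, sampling at 1–24 h with medium replaced. UV read at 292. Lag time from x-intercept of the linear portion of the cumulative µg/cm2-versus-time plot; Jss (µg/cm2/h) and Kp (cm/h) calculated.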

[2] = tested on: anti-cyclic citrullinated peptide antibody (anti-CCP); assay: CFA-induced RA in rats: serum anti-CCP; assay type: in vivo, female Wister albino rats; settings: treated day 13-27, serum day 28
Method in brief: as §1

CFA-induced RA in rats [3] = assay: CFA-induced RA in rats: histopathology of knee joints, spleen and liver; assay type: in vivo, female Wister albino rats; settings: H&E
Method in brief: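 CFA (0.4 mL) injected subcutaneously into hind-limb plantar surface on days 1, 4 and 7 in female rats, 180–200 g, 8 per group. From day 13 to 27: topical gel 1 g/day on 4 cm2 shaved dorsum, oral 10 mg/kg/day, or reference oral drug 0.1 mg/kg/day. On day 28, under pentobarbitone 50 mg/kg i.p., three knee joints per group plus spleen and liver fixed in 10% formalin saline for 24 h, H&E-stained and read by pathologist.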

[4] = Pharmacokinetic analysis in rats; assay type: in vivo; settings: Wister albino, rat, plasma, 10 mg/kg
Method in brief: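 Rats (200–250 g, six per group) fasted 10 h, then dosed 10 mg/kg by oral gavage or as 1 g gel on 4 cm2 shaved dorsum. Retro-orbital blood (0.5 mL, heparinized) taken 0.25–24 h; plasma stored −20°C. Plasma spiked with internal standard, extracted with tert-butyl methyl ether, reconstituted in acetonitrile:0.1% formic acid (80:20), analysed by LC-MS/MS on C18. Non-compartmental analysis; AUC by trapezoidal rule.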

[5] = cited from earlier work
CFA-induced RA in rats [6] = assay: CFA-induced RA in rats: radiographic analysis; assay type: in vivo, female Wister albino rats; settings: day 28
IL-6 = assay: CFA-induced RA in rats: serum IL-6; assay type: in vivo, female Wister albino rats; settings: treated day 13-27, serum day 28, listed as oral DH
Method in brief: as §1

CN(C)[C@@H](CCOc1cccc2ccccc12)c1ccccc1 [DH, Dapoxetine hydrochloride]
COMP (serum) [1]: 70.30 ± 5.73^a, b, c, d, e pg/mL
DH released in the first 3 h (In vitro DH release): approximately 95%
Papp (Ex vivo skin permeation; rat): 9.44 nm/s
Lag Time (Ex vivo skin permeation; rat skin, Franz cell): 91.10 ± 20.67 min
Y5: Q24, cumulative amount permeated/unit area in 24 h (Ex vivo skin permeation; rat skin, Franz cell, 37 °C, 24 h): 135.6±17.0 µg/cm2
Jss (drug flux, steady state) (Ex vivo skin permeation; rat skin, Franz cell, listed as DH solution): 5.6±0.7 µg/cm2.h and 5.65± 0.71 µg/cm2.h
Anti-CCP (serum) [2]: 4.64 ± 0.15^a, b, c, d, e ng/mL
knee joint histopathology (CFA-induced RA in rats [3]): rough cerrated articular surface
liver histopathology (CFA-induced RA in rats [3]): marked congestion of central veins
spleen histopathology (CFA-induced RA in rats [3]): marked activation in the macrophage in the white pulb
AUC(0-inf) ([4]; oral): 0.734 µg·h/mL
Cmax ([4]; oral): 0.198 µg/mL
AUC(0-inf) ([4]; po): 0.734 ± 0.0511 µg·h/mL
AUC(0-t) ([4]; po): 0.701 ± 0.0258 µg·h/mL
Cmax ([4]; po): 0.198 ± 0.0164 µg/mL
MRT ([4]; po): 5.74 ± 1.56 h
Tmax ([4]; po): 1.5 ± 0.06 h
half-life ([4]; po): 5.46 ± 2.87 h
elimination half-life [5]: 1.31 h
radiographic findings (CFA-induced RA in rats [6]): significant and comparable inhibition of soft tissues swelling
IL-6 (serum) (IL-6): no significant effect

CN(Cc1cnc2nc(N)nc(N)c2n1)c1ccc(C(=O)N[C@@H](CCC(=O)O)C(=O)O)cc1 [MTX, methotrexate]
Anti-CCP (serum) [2]: 4.00 ± 0.03^a, b, c ng/mL
radiographic findings (CFA-induced RA in rats [6]): almost normal soft tissue with disappearance of inflammatory signs
